Activity calls are given as the source filed them. The calls are words filed in the database; no cut-off is given here.
Key:
NCI-H460 = assay: Cytotoxicity against human NCI-H460 cells after 48 hrs by sulforhodamine B assay; format: functional; details: NCI-H460, 48 h
Procedure, shortened: (§1)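 Cells grown in RPMI 1640 with 5% FBS at 37 °C, 5% CO2, with penicillin/streptomycin. Treated for 48 h with compound in DMSO/RPMI at […]. Fixed with 50% trichloroacetic acid, protein stained with sulforhodamine B and read at 540 nm. TGI (total growth inhibition) obtained by non-linear regression of the concentration–response curves.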

[1] = Antitumor activity against mouse EAC cells xenografted in BALB/C mouse assessed as inhibition of increase in tumor volume at 50 mg/kg, ip administered every 3 days measured on day 10 relative to control; format: functional; details: Ehrlich, route intraperitoneal
Procedure, shortened: (§2)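 Ehrlich cells kept as ascites by weekly ip passage of 5 × 10^5 cells in mice. Balb/C mice (n = 8/group) inoculated with 2.5 × 10^6 cells into the right hind footpad. Dosed ip every third day from day 3, vehicle 0.9% saline. Tumour volume taken as plethysmometer paw volume minus basal, every third day to day 15. Reported as % inhibition vs vehicle ± SD; ANOVA.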

UACC-62 = assay: Cytotoxicity against human UACC62 cells after 48 hrs by sulforhodamine B assay; format: functional; details: UACC-62, 48 h; procedure, shortened: as §1
[2] = Antitumor activity against mouse EAC cells xenografted in BALB/C mouse assessed as reduction of tumor weight at 50 mg/kg, ip administered every 3 days measured on day 15 relative to control; format: functional; details: Ehrlich, route intraperitoneal
Procedure, shortened: (§3)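 Ehrlich footpad tumour model in Balb/C mice (n = 8/group, 2.5 × 10^6 cells) with ip dosing every third day from day 3 in 0.9% saline. Mice sacrificed on day 15 and both hind paws weighed. Relative tumour weight = (tumour paw − healthy paw weight)/body weight. Reported as % inhibition vs vehicle ± SD; ANOVA.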

[3] = Cytotoxicity against human PCO3 cells after 48 hrs by sulforhodamine B assay; format: functional; details: PCO3, 48 h; procedure, shortened: as §1
U-251 = assay: Cytotoxicity against human U251 cells after 48 hrs by sulforhodamine B assay; format: functional; details: U-251, 48 h; procedure, shortened: as §1
786-0 = assay: Cytotoxicity against human 786-0 cells after 48 hrs by sulforhodamine B assay; format: functional; details: 786-0, 48 h; procedure, shortened: as §1
[4] = Cytotoxicity against human NCI-ADR-RES cells after 48 hrs by sulforhodamine B assay; format: functional; procedure, shortened: as §1
[5] = Antitumor activity against mouse EAC cells xenografted in BALB/C mouse assessed as inhibition of increase in tumor volume at 50 mg/kg, ip administered every 3 days measured on day 15 relative to control; format: functional; details: Ehrlich, route intraperitoneal; procedure, shortened: as §2
HT-29 = assay: Cytotoxicity against human HT-29 cells after 48 hrs by sulforhodamine B assay; format: functional; details: HT-29, 48 h; procedure, shortened: as §1
Mus musculus [6] = assay: Acute toxicity in BALB/C mouse assessed as reduction of body weight at up to 50 mg/kg, ip after 15 days; format: organism-based; set-up: dose 50 mg/kg, route intraperitoneal; details: in vivo, 360 h
Procedure, shortened: (§4)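 Balb/C mice (20–35 g) dosed intraperitoneally at 50, 100 and 300 mg/kg. Observed for 4 h, then daily for 14 days, for body weight loss, locomotion, behaviour (agitation, lethargy), respiration, salivation, tearing eyes, cyanosis and mortality.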

OVCAR-3 = assay: Cytotoxicity against human OVCAR-3 cells after 48 hrs by sulforhodamine B assay; format: functional; details: OVCAR-3, 48 h; procedure, shortened: as §1
MCF7 = assay: Cytotoxicity against human MCF7 cells after 48 hrs by sulforhodamine B assay; format: functional; details: MCF7, 48 h; procedure, shortened: as §1
Mus musculus [7] = assay: Acute toxicity in BALB/C mouse assessed as mortality at up to 300 mg/kg, ip after 15 days; format: organism-based; set-up: dose 300 mg/kg, route intraperitoneal; details: in vivo, 360 h; procedure, shortened: as §4
Mus musculus [8] = assay: Acute toxicity in BALB/C mouse assessed as mortality at up to 300 mg/kg, ip after 4 hrs; format: organism-based; set-up: dose 300 mg/kg, route intraperitoneal; details: in vivo; procedure, shortened: as §4
Mus musculus [9] = assay: Antiinflammatory activity in BALB/C mouse assessed as inhibition of carrageenan-induced paw edema at 20 mg/kg, ip administered 30 mins before carrageenan challenge measured before 48 hrs by plethysmometer; format: functional, organism-based; set-up: dose 20 mg/kg
Procedure, shortened: (§5)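 Balb/C mice, n = 8/group. Right hind paw basal volume measured by plethysmometer. Single ip dose in 0.9% saline vehicle, then carrageenan 2.5% injected intraplantar into the right hind footpad 30 min later. Edema taken as measured minus basal volume at 1.5, 3.0, 4.5, 6.0, 24, 48 and 72 h. Expressed as % inhibition vs vehicle ± standard deviation; ANOVA.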

Mus musculus [10] = assay: Antiinflammatory activity in BALB/C mouse assessed as inhibition of carrageenan-induced paw edema at 30 mg/kg, ip administered 30 mins before carrageenan challenge measured before 48 hrs by plethysmometer; format: functional, organism-based; set-up: dose 30 mg/kg; procedure, shortened: as §5
[11] = Antitumor activity against mouse EAC cells xenografted in BALB/C mouse assessed as inhibition of tumor growth at 30 mg/kg, ip administered every 3 days measured on day 15 relative to control; format: functional; details: Ehrlich, route intraperitoneal; procedure, shortened: as §2
Mus musculus [12] = assay: Antiinflammatory activity in BALB/C mouse assessed as inhibition of carrageenan-induced paw edema at 100 mg/kg, ip administered 30 mins before carrageenan challenge measured before 24 hrs by plethysmometer; format: functional, organism-based; set-up: dose 100 mg/kg; procedure, shortened: as §5
[13] = Antitumor activity against mouse EAC cells xenografted in BALB/C mouse assessed as reduction of tumor weight at 300 mg/kg, ip administered every 3 days measured on day 15 relative to control; format: functional; details: Ehrlich, route intraperitoneal; procedure, shortened: as §3
[14] = Antitumor activity against mouse EAC cells xenografted in BALB/C mouse assessed as inhibition of tumor growth at 300 mg/kg, ip administered every 3 days measured on day 7 relative to control; format: functional; details: Ehrlich, route intraperitoneal; procedure, shortened: as §2
[15] = Antitumor activity against mouse EAC cells xenografted in BALB/C mouse assessed as inhibition of tumor growth at 30 mg/kg, ip administered every 3 days measured on day 7 relative to control; format: functional; details: Ehrlich, route intraperitoneal; procedure, shortened: as §2
Mus musculus [16] = assay: Antiinflammatory activity in BALB/C mouse assessed as inhibition of carrageenan-induced paw edema at 100 mg/kg, ip administered 30 mins before carrageenan challenge measured before 72 hrs by plethysmometer; format: functional, organism-based; set-up: dose 100 mg/kg; procedure, shortened: as §5
[17] = Antitumor activity against mouse EAC cells xenografted in BALB/C mouse assessed as reduction of tumor weight at 30 mg/kg, ip administered every 3 days measured on day 15 relative to control; format: functional; details: Ehrlich, route intraperitoneal; procedure, shortened: as §3
[18] = Antitumor activity against mouse EAC cells xenografted in BALB/C mouse assessed as reduction of tumor weight at 100 mg/kg, ip administered every 3 days measured on day 15 relative to control; format: functional; details: Ehrlich, route intraperitoneal; procedure, shortened: as §3
Mus musculus [19] = assay: Antiinflammatory activity in BALB/C mouse assessed as inhibition of carrageenan-induced paw edema at 100 mg/kg, ip administered 30 mins before carrageenan challenge measured before 6 hrs by plethysmometer; format: functional, organism-based; set-up: dose 100 mg/kg; procedure, shortened: as §5
[20] = Antitumor activity against mouse EAC cells xenografted in BALB/C mouse assessed as inhibition of tumor growth at 300 mg/kg, ip administered every 3 days measured on day 15 relative to control; format: functional; details: Ehrlich, route intraperitoneal; procedure, shortened: as §2
Mus musculus [21] = assay: Antiinflammatory activity in BALB/C mouse assessed as inhibition of carrageenan-induced paw edema at 100 mg/kg, ip administered 30 mins before carrageenan challenge measured after 3 to 4.5 hrs by plethysmometer; format: functional, organism-based; set-up: dose 100 mg/kg; procedure, shortened: as §5
Mus musculus [22] = assay: Acute toxicity in BALB/C mouse assessed as reduction of body weight at up to 300 mg/kg, ip after 15 days; format: organism-based; set-up: dose 300 mg/kg, route intraperitoneal; details: in vivo, 360 h; procedure, shortened: as §4
[23] = Antitumor activity against mouse EAC cells xenografted in BALB/C mouse assessed as inhibition of tumor growth at 100 mg/kg, ip administered every 3 days measured on day 15 relative to control; format: functional; details: Ehrlich, route intraperitoneal; procedure, shortened: as §2
[24] = Antitumor activity against mouse EAC cells xenografted in BALB/C mouse assessed as inhibition of tumor growth at 100 mg/kg, ip administered every 3 days measured on day 7 relative to control; format: functional; details: Ehrlich, route intraperitoneal; procedure, shortened: as §2
Mus musculus [25] = assay: Antiinflammatory activity in BALB/C mouse assessed as inhibition of carrageenan-induced paw edema at 30 mg/kg, ip administered 30 mins before carrageenan challenge measured before 6 hrs by plethysmometer; format: functional, organism-based; set-up: dose 30 mg/kg; procedure, shortened: as §5
Mus musculus [26] = assay: Antiinflammatory activity in BALB/C mouse assessed as inhibition of carrageenan-induced paw edema at 300 mg/kg, ip administered 30 mins before carrageenan challenge measured after 48 to 72 hrs by plethysmometer; format: functional, organism-based; set-up: dose 300 mg/kg; procedure, shortened: as §5

Compound	TGI (NCI-H460)	TGI (UACC-62)	TGI [3]	TGI (U-251)	TGI (786-0)	TGI [4]	TGI (HT-29)	TGI (OVCAR-3)	TGI (MCF7)	Activity (Mus musculus [7])	Activity (Mus musculus [8])	inhibition (Mus musculus [9])	also measured
O=C1C=CC[C@@H](/C=C/c2ccccc2)O1	44.1 µM	76.4 µM	24 µM	24.1 µM	28.7 µM	11.5 µM	57.6 µM	> 100 µM	77 µM	Non-toxic	Non-toxic		inhibition in vivo at 50 mg/kg [1]: 53.7%; inhibition in vivo at 50 mg/kg [2]: 39.7%; inhibition in vivo at 50 mg/kg [5]: 48.7%; Activity (Mus musculus [6]): Non-toxic
CN1C(C(=O)Nc2ccccn2)=C(O)c2ccccc2S1(=O)=O												Active	
O=C1C=CCC(/C=C/c2ccccc2)O1 (racemic)	36.4 µM	23.2 µM	18.2 µM	18.2 µM	22.4 µM	6.38 µM	29.2 µM	18.8 µM	22.7 µM	Non-toxic	Non-toxic	Active	inhibition (Mus musculus [10]): Active; inhibition in vivo at 30 mg/kg [11]: 48.5%; inhibition (Mus musculus [12]): Active; inhibition in vivo at 300 mg/kg [13]: 41.8%; inhibition in vivo at 300 mg/kg [14]: 35.7%; inhibition in vivo at 30 mg/kg [15]: 50%; inhibition (Mus musculus [16]): Active; inhibition in vivo at 30 mg/kg [17]: 36.7%; inhibition in vivo at 100 mg/kg [18]: 31.6%; inhibition (Mus musculus [19]): inactive; inhibition in vivo at 300 mg/kg [20]: 66.7%; inhibition (Mus musculus [21]): Active; Activity (Mus musculus [22]): Non-toxic; inhibition in vivo at 100 mg/kg [23]: 40.9%; inhibition in vivo at 100 mg/kg [24]: 41.7%; inhibition (Mus musculus [25]): inactive; inhibition (Mus musculus [26]): Active

Reference: ChEMBL document CHEMBL1240522, “Effect of goniothalamin on the development of Ehrlich solid tumor in mice” (Bioorg Med Chem, 2010)
